# Measurements as given in ChEMBL document CHEMBL3045565, “Microwave synthesis, characterization and bio-efficacy evaluation of novel chalcone based 6-carbethoxy-2-cyclohexen-1-one and 2H-indazol-3-ol derivatives” (Eur J Med Chem, 2013).
# Tested on: Radical scavenging activity
# Assay: Antioxidant activity assessed as DPPH free radical scavenging activity at 40 ug/mL after 20 min by UV-Vis spectrophotometric analysis
# Format: functional
# Conditions: not given
# Outline: (§1)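 DPPH radical scavenging: samples were held at room temperature for 20 min in the dark, and absorbance was read at 517 nm. The control contained DMSO without compound, and methanol was used for baseline correction. Scavenging percentage was calculated from the absorbances.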
row,Structure (SMILES),Activity [%]
1,O=[N+]([O-])c1ccc(C2=Cc3n[nH]c(O)c3C(c3ccc4c(c3)OCO4)C2)cc1 (configuration not stated),19.8
2,COc1cc(C2CC(c3ccccc3)=Cc3n[nH]c(O)c32)cc(OC)c1OC (configuration not stated),67.1

# Tested on: Radical scavenging activity
# Assay: Antioxidant activity assessed as DPPH free radical scavenging activity at 400 ug/mL after 20 min by UV-Vis spectrophotometric analysis
# Format: functional
# Conditions: not given
# Outline: as §1
row,Structure (SMILES),Activity [%]
1,O=[N+]([O-])c1ccc(C2=Cc3n[nH]c(O)c3C(c3ccc4c(c3)OCO4)C2)cc1 (configuration not stated),87.3
2,COc1cc(C2CC(c3ccccc3)=Cc3n[nH]c(O)c32)cc(OC)c1OC (configuration not stated),90.5

# Tested on: Radical scavenging activity
# Assay: Antioxidant activity assessed as DPPH free radical scavenging activity at 500 ug/mL after 20 min by UV-Vis spectrophotometric analysis
# Format: functional
# Conditions: not given
# Outline: as §1
row,Structure (SMILES),Activity [%]
1,O=[N+]([O-])c1ccc(C2=Cc3n[nH]c(O)c3C(c3ccc4c(c3)OCO4)C2)cc1 (configuration not stated),87.3
2,COc1cc(C2CC(c3ccccc3)=Cc3n[nH]c(O)c32)cc(OC)c1OC (configuration not stated),90.8

# Tested on: Dickeya chrysanthemi
# Assay: Antibacterial activity against Erwinia chrysanthemi ITCC B-40 assessed as as growth inhibition at 100 ug/disk after 24 hr by disk diffusion method
# Format: functional
# Conditions: ITCC B-40, 24 h, read-out: DIZ
# Outline: (§2)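 Disk diffusion on nutrient agar. Strains kept on NA slants at 37 °C and subcultured in nutrient broth before testing. A log-phase culture was spread on solidified medium, and sterile disks were loaded with compound from DMSO stock. DMSO served as control, with commercial antibiotics for reference. Plates ran 24 h at 37 °C, and inhibition zones (mm) were read in quadruplicate.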
row,Structure (SMILES),zone of inhibition at 100 µg/disc [mm]
1,O=[N+]([O-])c1ccc(C2=Cc3n[nH]c(O)c3C(c3ccc4c(c3)OCO4)C2)cc1 (configuration not stated),0
2,COc1cc(C2CC(c3ccccc3)=Cc3n[nH]c(O)c32)cc(OC)c1OC (configuration not stated),0

# Tested on: Radical scavenging activity
# Assay: Antioxidant activity assessed as DPPH free radical scavenging activity at 100 ug/mL after 20 min by UV-Vis spectrophotometric analysis
# Format: functional
# Conditions: not given
# Outline: as §1
row,Structure (SMILES),Activity [%]
1,O=[N+]([O-])c1ccc(C2=Cc3n[nH]c(O)c3C(c3ccc4c(c3)OCO4)C2)cc1 (configuration not stated),50.7
2,COc1cc(C2CC(c3ccccc3)=Cc3n[nH]c(O)c32)cc(OC)c1OC (configuration not stated),91.8

# Tested on: Radical scavenging activity
# Assay: Antioxidant activity assessed as DPPH free radical scavenging activity at 60 ug/mL after 20 min by UV-Vis spectrophotometric analysis
# Format: functional
# Conditions: not given
# Outline: as §1
row,Structure (SMILES),Activity [%]
1,O=[N+]([O-])c1ccc(C2=Cc3n[nH]c(O)c3C(c3ccc4c(c3)OCO4)C2)cc1 (configuration not stated),38.4
2,COc1cc(C2CC(c3ccccc3)=Cc3n[nH]c(O)c32)cc(OC)c1OC (configuration not stated),86.4

# Tested on: Radical scavenging activity
# Assay: Antioxidant activity assessed as DPPH free radical scavenging activity at 20 ug/mL after 20 min by UV-Vis spectrophotometric analysis
# Format: functional
# Conditions: not given
# Outline: as §1
row,Structure (SMILES),Activity [%]
1,O=[N+]([O-])c1ccc(C2=Cc3n[nH]c(O)c3C(c3ccc4c(c3)OCO4)C2)cc1 (configuration not stated),5.8
2,COc1cc(C2CC(c3ccccc3)=Cc3n[nH]c(O)c32)cc(OC)c1OC (configuration not stated),31.5

# Tested on: Bacillus thuringiensis
# Assay: Antibacterial activity against Bacillus thuringiensis MTCC 6941 assessed as growth inhibition at 100 ug/disk after 24 hr by disk diffusion method
# Format: functional
# Conditions: MTCC 6941, 24 h, read-out: DIZ
# Outline: as §2
row,Structure (SMILES),zone of inhibition at 100 µg/disc [mm]
1,O=[N+]([O-])c1ccc(C2=Cc3n[nH]c(O)c3C(c3ccc4c(c3)OCO4)C2)cc1 (configuration not stated),0
2,COc1cc(C2CC(c3ccccc3)=Cc3n[nH]c(O)c32)cc(OC)c1OC (configuration not stated),0

# Tested on: Pseudomonas aeruginosa
# Assay: Antibacterial activity against Pseudomonas aeruginosa MTCC 2581 assessed as growth inhibition at 100 ug/disk after 24 hr by disk diffusion method
# Format: functional
# Conditions: MTCC 2581, 24 h, read-out: DIZ
# Outline: as §2
row,Structure (SMILES),zone of inhibition at 100 µg/disc [mm]
1,O=[N+]([O-])c1ccc(C2=Cc3n[nH]c(O)c3C(c3ccc4c(c3)OCO4)C2)cc1 (configuration not stated),0
2,COc1cc(C2CC(c3ccccc3)=Cc3n[nH]c(O)c32)cc(OC)c1OC (configuration not stated),0

# Tested on: Radical scavenging activity
# Assay: Antioxidant activity assessed as DPPH free radical scavenging activity at 300 ug/mL after 20 min by UV-Vis spectrophotometric analysis
# Format: functional
# Conditions: not given
# Outline: as §1
row,Structure (SMILES),Activity [%]
1,O=[N+]([O-])c1ccc(C2=Cc3n[nH]c(O)c3C(c3ccc4c(c3)OCO4)C2)cc1 (configuration not stated),87.9
2,COc1cc(C2CC(c3ccccc3)=Cc3n[nH]c(O)c32)cc(OC)c1OC (configuration not stated),91.2

# Tested on: Radical scavenging activity
# Assay: Antioxidant activity assessed as DPPH free radical scavenging activity at 200 ug/mL after 20 min by UV-Vis spectrophotometric analysis
# Format: functional
# Conditions: not given
# Outline: as §1
row,Structure (SMILES),Activity [%]
1,O=[N+]([O-])c1ccc(C2=Cc3n[nH]c(O)c3C(c3ccc4c(c3)OCO4)C2)cc1 (configuration not stated),83.4
2,COc1cc(C2CC(c3ccccc3)=Cc3n[nH]c(O)c32)cc(OC)c1OC (configuration not stated),92.3

# Tested on: Klebsiella pneumoniae
# Assay: Antibacterial activity against Klebsiella pneumoniae MTCC 7028 assessed as growth inhibition at 100 ug/disk after 24 hr by disk diffusion method
# Format: functional
# Conditions: MTCC 7028, 24 h, read-out: DIZ
# Outline: as §2
row,Structure (SMILES),zone of inhibition at 100 µg/disc [mm]
1,O=[N+]([O-])c1ccc(C2=Cc3n[nH]c(O)c3C(c3ccc4c(c3)OCO4)C2)cc1 (configuration not stated),0
2,COc1cc(C2CC(c3ccccc3)=Cc3n[nH]c(O)c32)cc(OC)c1OC (configuration not stated),0

# Tested on: Radical scavenging activity
# Assay: Antioxidant activity assessed as DPPH free radical scavenging activity after 20 min by UV-Vis spectrophotometric analysis
# Format: functional
# Design: concentration or dose not given beside the values
# Conditions: not given
# Outline: as §1
Structure (SMILES),Activity [%],IC50 [µg/mL]
O=[N+]([O-])c1ccc(C2=Cc3n[nH]c(O)c3C(c3ccc4c(c3)OCO4)C2)cc1 (configuration not stated),19.8,95.82
COc1cc(C2CC(c3ccccc3)=Cc3n[nH]c(O)c32)cc(OC)c1OC (configuration not stated),67.1,22.28

# Tested on: Radical scavenging activity
# Assay: Antioxidant activity assessed as DPPH free radical scavenging activity at 10 ug/mL after 20 min by UV-Vis spectrophotometric analysis
# Format: functional
# Conditions: not given
# Outline: as §1
row,Structure (SMILES),Activity [%]
1,O=[N+]([O-])c1ccc(C2=Cc3n[nH]c(O)c3C(c3ccc4c(c3)OCO4)C2)cc1 (configuration not stated),5.3
2,COc1cc(C2CC(c3ccccc3)=Cc3n[nH]c(O)c32)cc(OC)c1OC (configuration not stated),18.1

# Tested on: Athelia rolfsii
# Assay: Antifungal activity against Athelia rolfsii ITCC 6181 by food poisoning method
# Format: functional
# Conditions: Agroathelia rolfsii
# Outline: (§3)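 Poisoned food technique on PDA at several concentrations. A 5 mm mycelial plug from the growing edge of a 2-week-old colony was placed inoculum-side down at the plate centre. Plates incubated at 27 °C until control growth was nearly complete. Colony diameter measured, percent inhibition calculated against control, LC50 derived. Four replicates per treatment.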
row,Structure (SMILES),LC50 [µg/mL]
1,O=[N+]([O-])c1ccc(C2=Cc3n[nH]c(O)c3C(c3ccc4c(c3)OCO4)C2)cc1 (configuration not stated),963
2,COc1cc(C2CC(c3ccccc3)=Cc3n[nH]c(O)c32)cc(OC)c1OC (configuration not stated),1020

# Tested on: Bacillus pumilus
# Assay: Antibacterial activity against Bacillus pumilus MTCC 2466 assessed as growth inhibition at 100 ug/disk after 24 hr by disk diffusion method
# Format: functional
# Conditions: MTCC 2466, 24 h, read-out: DIZ
# Outline: as §2
row,Structure (SMILES),zone of inhibition at 100 µg/disc [mm]
1,O=[N+]([O-])c1ccc(C2=Cc3n[nH]c(O)c3C(c3ccc4c(c3)OCO4)C2)cc1 (configuration not stated),0
2,COc1cc(C2CC(c3ccccc3)=Cc3n[nH]c(O)c32)cc(OC)c1OC (configuration not stated),0

# Tested on: Xanthomonas oryzae
# Assay: Antibacterial activity against Xanthomonas oryzae ITCC B-47 assessed as as growth inhibition at 100 ug/disk after 24 hr by disk diffusion method
# Format: functional
# Conditions: ITCC B-47, 24 h, read-out: DIZ
row,Structure (SMILES),zone of inhibition at 100 µg/disc [mm]
1,O=[N+]([O-])c1ccc(C2=Cc3n[nH]c(O)c3C(c3ccc4c(c3)OCO4)C2)cc1 (configuration not stated),0
2,COc1cc(C2CC(c3ccccc3)=Cc3n[nH]c(O)c32)cc(OC)c1OC (configuration not stated),0

# Tested on: Radical scavenging activity
# Assay: Antioxidant activity assessed as DPPH free radical scavenging activity at 80 ug/mL after 20 min by UV-Vis spectrophotometric analysis
# Format: functional
# Conditions: not given
# Outline: as §1
row,Structure (SMILES),Activity [%]
1,O=[N+]([O-])c1ccc(C2=Cc3n[nH]c(O)c3C(c3ccc4c(c3)OCO4)C2)cc1 (configuration not stated),44.5
2,COc1cc(C2CC(c3ccccc3)=Cc3n[nH]c(O)c32)cc(OC)c1OC (configuration not stated),90.7

# Tested on: Rhizoctonia solani
# Assay: Antifungal activity against Rhizoctonia solani ITCC 5563 by food poisoning method
# Format: functional
# Conditions: not given
# Outline: as §3
row,Structure (SMILES),LC50 [µg/mL]
1,O=[N+]([O-])c1ccc(C2=Cc3n[nH]c(O)c3C(c3ccc4c(c3)OCO4)C2)cc1 (configuration not stated),931
2,COc1cc(C2CC(c3ccccc3)=Cc3n[nH]c(O)c32)cc(OC)c1OC (configuration not stated),917

# Tested on: Staphylococcus aureus
# Assay: Antibacterial activity against Staphylococcus aureus MTCC 3160 assessed as growth inhibition at 100 ug/disk after 24 hr by disk diffusion method
# Format: functional
# Conditions: MTCC 3160, 24 h, read-out: DIZ
# Outline: as §2
row,Structure (SMILES),zone of inhibition at 100 µg/disc [mm]
1,O=[N+]([O-])c1ccc(C2=Cc3n[nH]c(O)c3C(c3ccc4c(c3)OCO4)C2)cc1 (configuration not stated),0
2,COc1cc(C2CC(c3ccccc3)=Cc3n[nH]c(O)c32)cc(OC)c1OC (configuration not stated),0
